# Experimental data pooled from the literature.
# Compare with care: the assays were run in different laboratories.
# Tested at: 1 µM
# CDK5: Cyclin-dependent kinase 5 (CDK5, Homo sapiens, UniProt Q00535)
# CDK5 with p35: Cyclin-dependent kinase 5, with p35 (CDK5, Homo sapiens, UniProt Q00535)
Compound,target,assay,endpoint,result
Cc1cc(S(=O)(=O)N[C@H]2CC[C@H](CN3CCN(c4ccc(C5CCC(=O)NC5=O)cc4F)CC3)CC2)ccc1Nc1ncc(C(F)(F)F)c(N2CCC[C@](C)(O)C2)n1 (some centres unmarked),CDK5,"binding, competition with immobilised ligand",remaining binding,29%
C[C@H]1CC[C@H](n2c3cnccc3c3cnc(Nc4ccc5c(n4)CCN(C(=O)CO)C5)nc32)CC1,CDK5,"binding, competition with immobilised ligand",remaining binding,26%
C=CC(=O)N1CCC[C@@H](n2nc(-c3ccc(Oc4ccccc4)cc3)c3c(N)ncnc32)C1,CDK5,"enzyme activity, inhibitor",inhibition,10%
COc1ccc2oc(-c3ccc4nc(N)oc4c3)c/c(=N\c3ccccc3NC(=O)CCN)c2c1,CDK5 with p35,binding,remaining binding,107%
CC(C)S(=O)(=O)c1ccc2nccc(Nc3ccc4sc(C5CCCC5)nc4c3)c2c1,CDK5 with p35,"enzyme activity, inhibitor",activity vs control,101%
CNS(=O)(=O)c1ccc(Nc2ncc(C(F)(F)F)c(N3CCC[C@](C)(O)C3)n2)c(C)c1,CDK5,"binding, competition with immobilised ligand",remaining binding,13%
C=CC(=O)N1CCC([C@@H]2CCNc3c(C(N)=O)c(-c4ccc(Oc5ccccc5)cc4)nn32)CC1,CDK5,"enzyme activity, inhibitor",inhibition,7%
CN1CCN(C(=O)c2ccc(NC(=O)Nc3ccc(N(C)c4ccnc(Nc5ccc(CS(C)(=O)=O)cc5)n4)cc3)cc2)CC1,CDK5,"binding, competition with immobilised ligand",remaining binding,91%
